For test [1], the system named is Plasmodium falciparum. Put plainly: Antiplasmodial activity against chloroquine-sensitive Plasmodium falciparum 3D7 assessed as inhibition of trophozoite stage parasite growth at IC50 after 6 hr by [3H]hypoxanthine incorporation assay. The format is functional, organism-based. In outline:
(§1)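 P. falciparum 3D7 is synchronized with sorbitol. […] Cells are washed four times, then labelled with [3H]hypoxanthine for 24 h. Growth is given as % of untreated control for each stage, in triplicate.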

Test [2] has as its system Plasmodium falciparum. As to the kind of experiment: Antiplasmodial activity against chloroquine-sensitive Plasmodium falciparum 3D7 assessed as inhibition of ring stage parasite growth at IC50 after 6 hr by [3H]hypoxanthine incorporation assay. The format is functional, organism-based. In a few lines: as §1
For test [3], the system named is Plasmodium falciparum. As to the kind of experiment: Antiplasmodial activity against chloroquine-sensitive Plasmodium falciparum 3D7 assessed as inhibition of schizont stage parasite growth at IC50 after 6 hr by [3H]hypoxanthine incorporation assay. The format is functional, organism-based. In outline:
as §1

The subject of the next test is Heme. As to the kind of experiment: Inhibition of heme aggregation at 500 uM. In outline: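 Hemin chloride stock (10 mM in 0.1 M NaOH), prepared fresh and held at 37°C for at least 1 h. Aggregation run in 20 mM sodium phosphate pH 5.2 with 25 μM initial heme at 37°C. Inhibitor dissolved in dimethylformamide or buffer. After incubation, samples centrifuged and absorbance read at 360 nm, with matching control values subtracted.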

The test system of the next test is L6. As to the kind of experiment: Cytotoxicity against rat L6 cells. It counts as cell-based.

Values after ≈ are worked out from the molar mass of the structure shown. Active and inactive are the calls of the source. The rule behind the calls is not given here.

A word on the IC50: it is the concentration that gives 50% inhibition. High values mean a need for much substance, low ones inhibition by little substance.

With `CCN(CC)CCCC(C)Nc1ccnc2cc(Cl)ccc12` (stereo not given), the “growth inhibition (GI)” value in the test with Plasmodium falciparum [1], in the test on Plasmodium falciparum [2] and with Plasmodium falciparum [3] was “Active” each time. Also, the inhibition result in the test on Heme was “inactive”.
Take `COc1cc([C@@H]2c3cc4c(cc3[C@H](O)[C@H]3COC(=O)[C@H]23)OCO4)cc(OC)c1OC` [PODOFILOX]: the IC50 in the test with L6 came out at 8 ng/mL (≈ 0.0193 µM).

For the origin of these results see ChEMBL document CHEMBL1687720 (Antimicrob Agents Chemother, 2009).
